“Also recorded” adds a separate entry of the source.
Experiments:
[1] = target: cTnI binding to immune-captured ATP synthase (UniProt P19429+P31399); test: Inhibition of cTnI binding to ATP synthase by ELISA; assay type: rat heart mitochondria; recombinant human cTnI; details: P888 2μM
How it was run: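 ELISA on anti-ATP synthase antibody plates blocked with 2% BSA. Plates were co-incubated with solubilized rat heart mitochondria (4 μg) and recombinant human cTnI (2 μg) ± test peptide (2 μM). After washing, bound cTnI was detected with HRP anti-cTnI antibody (1:5000, 1 h), then TMB, stopped with 2N sulfuric acid; absorbance at 450 nm.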

[2] = test system: F1FO-ATP synthase (ATPase activity); test: F1FO-ATPase activity assay; assay type: biochemical, rat; details: P888 (2μM) co-incubation with cTnI (2μg); n=3 independent experiments
How it was run: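 Rat heart mitochondria (4 μg, solubilized) were captured on anti-ATP synthase antibody plates and co-incubated with recombinant human cTnI (2 μg) ± test peptide (2 μM). Absorbance was read over 120 min. Oligomycin served as negative control. n=3 independent experiments, each in 3–4 replicates; two-way ANOVA with Sidak correction.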

[3] = test system: mitochondria of rat hearts after myocardial IR; test: Rat in vivo LAD ligation IR: mitochondrial oxygen consumption after IR; details: 3mg/kg IP at reperfusion, 24 hours after reperfusion, n=15

Sequence of cTnI binding to immune-captured ATP synthase (P19429 whole entry): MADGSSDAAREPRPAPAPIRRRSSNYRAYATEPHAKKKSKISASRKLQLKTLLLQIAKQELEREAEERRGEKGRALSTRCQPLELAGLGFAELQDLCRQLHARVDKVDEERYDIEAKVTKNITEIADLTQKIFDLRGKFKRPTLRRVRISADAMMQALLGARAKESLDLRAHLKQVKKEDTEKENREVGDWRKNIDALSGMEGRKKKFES
Sequence of cTnI binding to immune-captured ATP synthase (P31399 2-161 limits assumed): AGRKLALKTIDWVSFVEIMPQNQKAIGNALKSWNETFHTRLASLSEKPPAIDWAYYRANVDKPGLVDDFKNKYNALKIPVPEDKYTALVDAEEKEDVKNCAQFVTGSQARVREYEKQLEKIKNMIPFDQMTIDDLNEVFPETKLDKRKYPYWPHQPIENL

inhibition of cTnI binding to the immune-captured ATP synthase ([1]; cTnI (2μg), n=3): ~ 78%
Substance: A2GRKLALKTI11 [P888]
inhibition of cTnI binding to ATP synthase ([1]; n=3, result in words): binding is inhibited in the presence of P888; also recorded: inhibited cTnI binding to ATP synthase
prevention of cTnI-induced increase in ATPase activity [2]: blocked the cTnI-induced increase in ATPase activity; also recorded: P888 co-incubation prevents this effect; also recorded: inhibited cTnI-induced increase in ATPase activity in vitro
mitochondrial respiration after IR [3]: no significant effect of P888 on mitochondrial function

From publication PMC11700703 (Nature cardiovascular research, 2024)
